Laboratory results: ChEMBL document CHEMBL1145300, “Design, synthesis, and anti-inflammatory activity both in vitro and in vivo of new betulinic acid analogues having an enone functionality in ring A” (Bioorg Med Chem Lett, 2006)
Active and inactive are the calls of the source. The calls are words filed in the database; no cut-off is given here.

test system: RAW; assay: Inhibition of nitric oxide production in IFN-gamma stimulated RAW 264.7 cells; type: functional, cell-based; settings: Mus musculus

In order of falling IC50:
1. C=C(CO)[C@@H]1CC[C@]2(C(=O)OC)CC[C@]3(C)C(CC[C@@H]4[C@@]5(C)C=C(C(=O)OC)C(=O)C(C)(C)[C@@H]5CC[C@]43C)[C@@H]12 (stereo partly drawn)  1 µM
2. C=C(CO)[C@@H]1CC[C@]2(C(=O)OC)CC[C@]3(C)C(CC[C@@H]4[C@@]5(C)C=C(C(=O)O)C(=O)C(C)(C)[C@@H]5CC[C@]43C)[C@@H]12 (stereo partly drawn)  0.9 µM
3. C=C(C)[C@@H]1CC[C@]2(C(=O)OC)CC[C@]3(C)C(CC[C@@H]4[C@@]5(C)C=C(C(=O)OC)C(=O)C(C)(C)[C@@H]5CC[C@]43C)[C@@H]12 (stereo partly drawn)  0.6 µM
4. C=C(C)[C@@H]1CC[C@]2(C(=O)OC)CC[C@]3(C)C(CC[C@@H]4[C@@]5(C)C=C(C(=O)O)C(=O)C(C)(C)[C@@H]5CC[C@]43C)[C@@H]12 (stereo partly drawn)  0.3 µM
5. C=C(CF)[C@@H]1CC[C@]2(C(=O)OC)CC[C@]3(C)C(CC[C@@H]4[C@@]5(C)C=C(C(=O)OC)C(=O)C(C)(C)[C@@H]5CC[C@]43C)[C@@H]12 (stereo partly drawn)  0.3 µM
6. C=C(CF)[C@@H]1CC[C@]2(C(=O)OC)CC[C@]3(C)C(CC[C@@H]4[C@@]5(C)C=C(C(=O)O)C(=O)C(C)(C)[C@@H]5CC[C@]43C)[C@@H]12 (stereo partly drawn)  0.3 µM
7. C=C(C)[C@@H]1CC[C@]2(C(=O)O)CC[C@]3(C)C(CC[C@@H]4[C@@]5(C)C=C(C#N)C(=O)C(C)(C)[C@@H]5CC[C@]43C)[C@@H]12 (stereo partly drawn)  0.2 µM
8. C=C(C)[C@@H]1CC[C@]2(C(=O)NC)CC[C@]3(C)C(CC[C@@H]4[C@@]5(C)C=C(C#N)C(=O)C(C)(C)[C@@H]5CC[C@]43C)[C@@H]12 (stereo partly drawn)  0.05 µM
9. C=C(C)[C@@H]1CC[C@]2(C(=O)n3ccnc3C)CC[C@]3(C)C(CC[C@@H]4[C@@]5(C)C=C(C#N)C(=O)C(C)(C)[C@@H]5CC[C@]43C)[C@@H]12 (stereo partly drawn)  0.05 µM
10. C=C(C)[C@@H]1CC[C@]2(C(N)=O)CC[C@]3(C)C(CC[C@@H]4[C@@]5(C)C=C(C#N)C(=O)C(C)(C)[C@@H]5CC[C@]43C)[C@@H]12 (stereo partly drawn)  0.03 µM
11. C=C(C)[C@@H]1CC[C@]2(C(=O)OC)CC[C@]3(C)C(CC[C@@H]4[C@@]5(C)C=C(C#N)C(=O)C(C)(C)[C@@H]5CC[C@]43C)[C@@H]12 (stereo partly drawn)  0.03 µM
12. C=C(C)[C@@H]1CC[C@]2(C(=O)n3ccnc3)CC[C@]3(C)C(CC[C@@H]4[C@@]5(C)C=C(C#N)C(=O)C(C)(C)[C@@H]5CC[C@]43C)[C@@H]12 (stereo partly drawn)  0.03 µM
13. C=C(C)[C@@H]1CC[C@]2(C(=O)N(C)C)CC[C@]3(C)C(CC[C@@H]4[C@@]5(C)C=C(C#N)C(=O)C(C)(C)[C@@H]5CC[C@]43C)[C@@H]12 (stereo partly drawn)  0.03 µM
14. C=C(C)[C@@H]1CC[C@]2(C(=O)n3ccnc3CC)CC[C@]3(C)C(CC[C@@H]4[C@@]5(C)C=C(C#N)C(=O)C(C)(C)[C@@H]5CC[C@]43C)[C@@H]12 (stereo partly drawn)  0.03 µM
15. C=C(C)[C@@H]1CC[C@]2(C(=O)OCC)CC[C@]3(C)C(CC[C@@H]4[C@@]5(C)C=C(C#N)C(=O)C(C)(C)[C@@H]5CC[C@]43C)[C@@H]12 (stereo partly drawn)  0.02 µM

`C=C(C)[C@@H]1CC[C@]2(C(=O)O)CC[C@]3(C)[C@H](CC[C@@H]4[C@@]5(C)CC[C@H](O)C(C)(C)[C@@H]5CC[C@]43C)[C@@H]12` was tested, and the Activity was “inactive”.

molecular target: T1, Heme oxygenase 1 (Mus musculus) (UniProt P14901); assay: Induction of liver HO1 in CD1 mouse at 2 uM, po after 6 hrs; type: organism-based; settings: not given
T1 sequence (whole entry): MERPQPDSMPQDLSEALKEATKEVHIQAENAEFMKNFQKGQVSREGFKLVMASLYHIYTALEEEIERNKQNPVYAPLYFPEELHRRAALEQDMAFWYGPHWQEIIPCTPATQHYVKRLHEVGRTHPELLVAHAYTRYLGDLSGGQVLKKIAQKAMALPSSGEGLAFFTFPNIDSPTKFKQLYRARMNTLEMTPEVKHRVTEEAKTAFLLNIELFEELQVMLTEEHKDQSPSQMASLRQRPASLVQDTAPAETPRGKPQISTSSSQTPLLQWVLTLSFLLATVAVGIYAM
In short: (§1)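 Male CD-1 mice, 3 per group, were given a single oral gavage of 2 μmole triterpenoid in DMSO. The read-out was heme oxygenase-1 (HO-1) induction in the liver.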

For `C=C(C)[C@@H]1CC[C@]2(C(=O)n3ccnc3)CC[C@]3(C)C(CC[C@@H]4[C@@]5(C)C=C(C#N)C(=O)C(C)(C)[C@@H]5CC[C@]43C)[C@@H]12` (stereo partly drawn), the Activity was “Active”.

test system: Mus musculus; assay: Antiinflammatory activity in CD1 mouse at 2 uM, po; type: functional, organism-based; settings: not given; in short: as §1

`C=C(C)[C@@H]1CC[C@]2(C(=O)n3ccnc3)CC[C@]3(C)C(CC[C@@H]4[C@@]5(C)C=C(C#N)C(=O)C(C)(C)[C@@H]5CC[C@]43C)[C@@H]12` (stereo partly drawn) was tested, and the Activity was “Active”.
